Assay results as given in PMC7296533 (ACS Infectious Diseases, 2020).

Columns and labels:
VIM-2 = VIM-2 (Escherichia coli, UniProt Q5U7L7); experiment: MBL enzyme inhibition assay, fluorescent cephalosporin substrate FC5; type: biochemical
Procedure, shortened: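 VIM-2 was expressed from a donated plasmid construct and purified. Test compound was serially diluted in 50 mM HEPES pH 7.2 containing 0.01% Triton X-100 and 1 μM ZnSO4, then preincubated for 15 min at 25 °C with 100 pM enzyme. Fluorescent cephalosporin FC536 (0.5 μM) was added and fluorescence (λex 380, λem 460 nm) followed over 30–40 scans. IC50 was fitted from initial rates against concentration.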

IMP-28 = experiment: MBL enzyme inhibition assay, fluorescent cephalosporin substrate FC5; type: biochemical; conditions: read-out: IC50 against IMP-28; 60 pM IMP-28, 1 μM ZnSO4; mean ± SD
Procedure, shortened: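 Recombinant C-terminal His-tagged IMP-28 (pET28b construct). Serial dilutions of test compound were made in 50 mM HEPES pH 7.2 with 0.01% Triton X-100 and 1 μM ZnSO4. Enzyme (60 pM) was preincubated with compound for 15 min at 25 °C. FC536 (16 μM) was added and fluorescence (ex 380/em 460 nm) read immediately over 30–40 cycles. IC50 was curve-fitted from initial velocities versus inhibitor concentration.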

[1] = test system: panel of carbapenem-resistant clinical isolates of Gram-negative bacteria; experiment: Single concentration synergy assay, summary over the panel; type: cell-based; conditions: for Reduction of MIC of Meropenem, in most cases: inhibitor at 32 μg/mL, strains expressing IMP-type enzymes
Procedure, shortened: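 CLSI broth microdilution. Isolates grown overnight on blood agar at 37 °C, then in TSB at 37 °C with shaking to OD600 0.5, and diluted in Mueller-Hinton broth. Meropenem serially diluted in MHB with test compound at a fixed 32 μg/mL final. Incubated 37 °C with shaking for 16–20 h. MIC is the lowest concentration with no visible growth, as the median of triplicates.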

NDM-1 = NDM-1 (Klebsiella pneumoniae, UniProt C7C422); experiment: MBL enzyme inhibition assay, fluorescent cephalosporin substrate FC5; type: biochemical
[2] = test system: E. coli RC0089 (clinical NDM-1 positive isolate); experiment: OD600 checkerboard assay with Meropenem; type: cell-based; conditions: E. coli expressing NDM-1

NDM-1, sequence (C7C422 29-270, looked up, species assumed): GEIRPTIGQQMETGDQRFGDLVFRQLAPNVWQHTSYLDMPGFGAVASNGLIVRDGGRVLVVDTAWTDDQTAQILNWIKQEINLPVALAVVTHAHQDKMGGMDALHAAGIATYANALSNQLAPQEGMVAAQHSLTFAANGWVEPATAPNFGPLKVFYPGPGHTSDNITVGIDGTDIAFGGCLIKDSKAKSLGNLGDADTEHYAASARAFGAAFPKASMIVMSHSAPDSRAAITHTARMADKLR

Structure (SMILES) | IC50 (VIM-2) | IC50 (IMP-28) | Reduction of MIC of Meropenem, in most cases [1] | IC50 (NDM-1) | Effect of zinc sulfate concentration on IC50 against NDM-1 (NDM-1; zinc sulfate 0.1 to 20 μM) | Synergy with Meropenem against strains expressing serine-carbapenemases ([1]; KPC-2 and OXA-48) | Antibacterial activity of the inhibitor alone ([1]; highest tested concentration 256 μg/mL) | Relationship with Meropenem in checkerboard (in words) [2]
O=C(O)c1cccc(C(=O)O)n1 [DPA, 2,6-Dipicolinic acid, reference compound] | 2.9 ± 0.5 µM | 17 ± 1 µM | ≤ 4 fold | 3.8 ± 0.04 µM | zinc-dependent effect | – | – | –
O=C(O)CN(CC(=O)O)CC(=O)O [compound 3, Nitrilotriacetic acid] | ~2.4 µM | 112 ± 3 µM | ≤ 4 fold | – | – | complete lack of synergy | no antibacterial activity | strong synergistic relationship
